Source: ChEMBL document CHEMBL3853331, “Preparation, Antiepileptic Activity, and Cardiovascular Safety of Dihydropyrazoles as Brain-Penetrant T-Type Calcium Channel Blockers” (J Med Chem, 2016)
≈ marks a conversion by molar mass, not a printed value.

How the values were obtained:
[1] = Aqueous solubility of the compound at pH 7 by UV-HPLC method; assay type: physicochemical
Procedure, shortened: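 Compound dispensed from a 10 mM DMSO stock and the solvent evaporated. Residue stirred 24 h at room temperature in buffer: citrate (55 mM) pH 4.0 or phosphate (67 mM) pH 7.0. Mixture filtered by centrifugation. Filtrate concentration measured by HPLC-UV against calibration solutions.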

[2] = Half life in Wistar rat plasma at 0.2 mg/kg, iv; assay type: ADME, organism-based
Procedure, shortened: (§1)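 Male Wistar rats dosed iv at 0.2 mg/kg or po at 2 mg/kg. In the inhibited arm, the broad CYP inhibitor aminobenzotriazol was given orally 2 h before dosing. Clearance, Vss and half-life derived from plasma concentrations after the iv dose; Cmax and Tmax from the po dose.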

[3] = Drug uptake in Wistar rat brain at 10 mg/kg, po measured after 1 hr; assay type: ADME, organism-based; conditions: read-out: Drug uptake
Procedure, shortened: (§2)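 Male Wistar rats given oral doses of 10, 30 or 100 mg/kg. Plasma, brain and CSF collected at 1 h, and at 3 h for the 10 mg/kg dose; compound concentrations measured in each.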

[4] = Plasma concentration in Wistar rat at 30 mg/kg, po measured after 1 hr; assay type: ADME, organism-based
Rattus norvegicus [5] = assay: Cardiovascular toxicity in spontaneously hypertensive rat assessed as increase in PR interval of ECG at 100 mg/kg, po; assay type: organism-based; conditions: in vivo
Procedure, shortened: (§3)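 Conscious, freely moving male spontaneously hypertensive rats with telemetry recording MAP, HR and ECG. Single oral dose (5 ml/kg) given as a suspension in 0.5% w/v methylcellulose in water, in the morning during the sleep phase. Vehicle controls run in parallel, n = 8 per group.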

[6] = target: T1, Voltage-dependent T-type calcium channel subunit alpha-1H (Homo sapiens, UniProt O95180); assay: Inhibition of human T-type calcium channel Cav3.2 expressed in CHO cells assessed as inhibition of calcium tail current at -90 mV holding potential measured after 150 secs by QPatch assay; assay type: cell-based
T1 sequence (O95180 whole entry): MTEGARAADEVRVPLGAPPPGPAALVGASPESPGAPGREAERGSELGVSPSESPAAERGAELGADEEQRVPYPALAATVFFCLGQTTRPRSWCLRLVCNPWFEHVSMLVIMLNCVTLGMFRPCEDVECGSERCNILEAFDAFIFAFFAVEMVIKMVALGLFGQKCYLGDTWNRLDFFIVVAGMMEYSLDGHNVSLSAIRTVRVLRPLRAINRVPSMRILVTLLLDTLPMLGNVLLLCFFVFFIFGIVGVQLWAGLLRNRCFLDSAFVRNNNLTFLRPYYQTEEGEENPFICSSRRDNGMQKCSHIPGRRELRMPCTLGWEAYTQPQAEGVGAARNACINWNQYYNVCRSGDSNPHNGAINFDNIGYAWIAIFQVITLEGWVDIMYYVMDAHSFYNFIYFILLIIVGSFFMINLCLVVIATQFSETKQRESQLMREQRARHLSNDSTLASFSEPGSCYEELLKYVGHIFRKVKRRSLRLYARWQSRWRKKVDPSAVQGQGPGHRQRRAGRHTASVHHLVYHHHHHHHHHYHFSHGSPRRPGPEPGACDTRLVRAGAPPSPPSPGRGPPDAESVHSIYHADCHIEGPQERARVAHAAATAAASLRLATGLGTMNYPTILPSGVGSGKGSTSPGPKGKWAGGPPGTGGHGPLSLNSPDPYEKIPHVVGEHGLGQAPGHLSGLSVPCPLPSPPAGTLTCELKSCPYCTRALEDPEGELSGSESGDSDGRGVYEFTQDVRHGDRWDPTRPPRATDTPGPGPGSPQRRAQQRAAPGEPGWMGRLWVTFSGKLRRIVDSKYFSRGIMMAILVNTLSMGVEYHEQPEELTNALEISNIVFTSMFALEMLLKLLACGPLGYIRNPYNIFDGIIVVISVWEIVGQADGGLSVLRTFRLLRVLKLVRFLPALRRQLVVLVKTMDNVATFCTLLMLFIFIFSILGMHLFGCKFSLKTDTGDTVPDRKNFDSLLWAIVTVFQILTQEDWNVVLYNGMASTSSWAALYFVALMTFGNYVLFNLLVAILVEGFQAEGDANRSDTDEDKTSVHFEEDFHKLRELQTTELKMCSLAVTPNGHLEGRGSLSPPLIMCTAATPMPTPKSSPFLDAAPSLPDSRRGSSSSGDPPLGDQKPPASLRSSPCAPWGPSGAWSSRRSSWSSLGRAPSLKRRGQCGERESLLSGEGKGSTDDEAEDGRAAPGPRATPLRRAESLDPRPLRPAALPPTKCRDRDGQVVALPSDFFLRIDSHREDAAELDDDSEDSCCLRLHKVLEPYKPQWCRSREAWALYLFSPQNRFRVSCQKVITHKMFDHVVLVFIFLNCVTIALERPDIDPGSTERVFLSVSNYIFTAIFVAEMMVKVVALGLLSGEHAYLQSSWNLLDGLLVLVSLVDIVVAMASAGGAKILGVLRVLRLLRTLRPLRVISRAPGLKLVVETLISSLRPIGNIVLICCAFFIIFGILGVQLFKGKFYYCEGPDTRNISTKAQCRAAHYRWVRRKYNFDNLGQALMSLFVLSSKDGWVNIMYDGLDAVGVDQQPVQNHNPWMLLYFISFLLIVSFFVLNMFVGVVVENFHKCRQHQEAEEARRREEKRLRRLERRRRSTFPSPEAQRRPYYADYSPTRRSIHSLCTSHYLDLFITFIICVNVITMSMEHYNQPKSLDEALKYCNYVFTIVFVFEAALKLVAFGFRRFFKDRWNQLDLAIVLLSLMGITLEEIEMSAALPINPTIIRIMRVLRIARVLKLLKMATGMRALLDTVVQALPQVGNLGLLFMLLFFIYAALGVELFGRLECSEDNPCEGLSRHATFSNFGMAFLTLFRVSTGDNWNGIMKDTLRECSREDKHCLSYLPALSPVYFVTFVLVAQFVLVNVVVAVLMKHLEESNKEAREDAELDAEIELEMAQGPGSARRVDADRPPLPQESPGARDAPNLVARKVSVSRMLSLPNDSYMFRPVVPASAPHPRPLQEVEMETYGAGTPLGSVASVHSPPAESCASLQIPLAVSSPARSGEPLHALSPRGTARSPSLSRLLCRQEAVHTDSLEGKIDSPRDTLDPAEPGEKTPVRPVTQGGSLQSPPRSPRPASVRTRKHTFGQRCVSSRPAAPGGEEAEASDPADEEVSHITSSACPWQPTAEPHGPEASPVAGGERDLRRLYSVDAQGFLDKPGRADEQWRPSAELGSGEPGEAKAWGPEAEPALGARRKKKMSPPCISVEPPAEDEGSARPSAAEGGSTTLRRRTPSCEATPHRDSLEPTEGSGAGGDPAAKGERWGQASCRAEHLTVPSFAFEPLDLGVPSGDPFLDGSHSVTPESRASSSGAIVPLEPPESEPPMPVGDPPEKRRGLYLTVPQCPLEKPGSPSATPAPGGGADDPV
Procedure, shortened: (§4)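 CHO cells stably expressing human Cav3.1, Cav3.2 or Cav3.3, automated QPatch recording. 3-ms depolarization to +20 mV from a holding potential of -90 or -60 mV. Ca2+ tail current measured at -60 mV. Cs-glutamate internal and TEA-Cl external solution with 5 mM Ca2+. Effect read 150 s after application.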

[7] = Drug uptake in Wistar rat CSF at 10 mg/kg, po measured after 3 hrs; assay type: ADME, organism-based, Cerebrospinal fluid; conditions: read-out: Drug uptake; procedure, shortened: as §2
[8] = Cmax in Beagle dog plasma at 10 mg/kg, po; assay type: ADME, organism-based, Canis lupus familiaris; design: dose 10 mg/kg, route oral
Procedure, shortened: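 Beagle dogs given a single oral dose of 10 mg/kg; plasma Cmax and Tmax determined.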

[9] = Plasma concentration in Wistar rat at 100 mg/kg, po measured after 1 hr; assay type: ADME, organism-based
[10] = target: Voltage-dependent L-type calcium channel subunit alpha-1C (Homo sapiens, UniProt Q13936); assay: Inhibition of recombinant […] calcium channel Cav1.2 (unknown origin) expressed in HEK293 cells assessed as inhibition of Kcl-induced calcium influx preincubated for 3 mins prior CaCl2 addition by Fluo-4-AM dye-based FLIPR assay; assay type: cell-based
Sequence of Voltage-dependent L-type calcium channel subunit alpha-1C (Q13936 whole entry): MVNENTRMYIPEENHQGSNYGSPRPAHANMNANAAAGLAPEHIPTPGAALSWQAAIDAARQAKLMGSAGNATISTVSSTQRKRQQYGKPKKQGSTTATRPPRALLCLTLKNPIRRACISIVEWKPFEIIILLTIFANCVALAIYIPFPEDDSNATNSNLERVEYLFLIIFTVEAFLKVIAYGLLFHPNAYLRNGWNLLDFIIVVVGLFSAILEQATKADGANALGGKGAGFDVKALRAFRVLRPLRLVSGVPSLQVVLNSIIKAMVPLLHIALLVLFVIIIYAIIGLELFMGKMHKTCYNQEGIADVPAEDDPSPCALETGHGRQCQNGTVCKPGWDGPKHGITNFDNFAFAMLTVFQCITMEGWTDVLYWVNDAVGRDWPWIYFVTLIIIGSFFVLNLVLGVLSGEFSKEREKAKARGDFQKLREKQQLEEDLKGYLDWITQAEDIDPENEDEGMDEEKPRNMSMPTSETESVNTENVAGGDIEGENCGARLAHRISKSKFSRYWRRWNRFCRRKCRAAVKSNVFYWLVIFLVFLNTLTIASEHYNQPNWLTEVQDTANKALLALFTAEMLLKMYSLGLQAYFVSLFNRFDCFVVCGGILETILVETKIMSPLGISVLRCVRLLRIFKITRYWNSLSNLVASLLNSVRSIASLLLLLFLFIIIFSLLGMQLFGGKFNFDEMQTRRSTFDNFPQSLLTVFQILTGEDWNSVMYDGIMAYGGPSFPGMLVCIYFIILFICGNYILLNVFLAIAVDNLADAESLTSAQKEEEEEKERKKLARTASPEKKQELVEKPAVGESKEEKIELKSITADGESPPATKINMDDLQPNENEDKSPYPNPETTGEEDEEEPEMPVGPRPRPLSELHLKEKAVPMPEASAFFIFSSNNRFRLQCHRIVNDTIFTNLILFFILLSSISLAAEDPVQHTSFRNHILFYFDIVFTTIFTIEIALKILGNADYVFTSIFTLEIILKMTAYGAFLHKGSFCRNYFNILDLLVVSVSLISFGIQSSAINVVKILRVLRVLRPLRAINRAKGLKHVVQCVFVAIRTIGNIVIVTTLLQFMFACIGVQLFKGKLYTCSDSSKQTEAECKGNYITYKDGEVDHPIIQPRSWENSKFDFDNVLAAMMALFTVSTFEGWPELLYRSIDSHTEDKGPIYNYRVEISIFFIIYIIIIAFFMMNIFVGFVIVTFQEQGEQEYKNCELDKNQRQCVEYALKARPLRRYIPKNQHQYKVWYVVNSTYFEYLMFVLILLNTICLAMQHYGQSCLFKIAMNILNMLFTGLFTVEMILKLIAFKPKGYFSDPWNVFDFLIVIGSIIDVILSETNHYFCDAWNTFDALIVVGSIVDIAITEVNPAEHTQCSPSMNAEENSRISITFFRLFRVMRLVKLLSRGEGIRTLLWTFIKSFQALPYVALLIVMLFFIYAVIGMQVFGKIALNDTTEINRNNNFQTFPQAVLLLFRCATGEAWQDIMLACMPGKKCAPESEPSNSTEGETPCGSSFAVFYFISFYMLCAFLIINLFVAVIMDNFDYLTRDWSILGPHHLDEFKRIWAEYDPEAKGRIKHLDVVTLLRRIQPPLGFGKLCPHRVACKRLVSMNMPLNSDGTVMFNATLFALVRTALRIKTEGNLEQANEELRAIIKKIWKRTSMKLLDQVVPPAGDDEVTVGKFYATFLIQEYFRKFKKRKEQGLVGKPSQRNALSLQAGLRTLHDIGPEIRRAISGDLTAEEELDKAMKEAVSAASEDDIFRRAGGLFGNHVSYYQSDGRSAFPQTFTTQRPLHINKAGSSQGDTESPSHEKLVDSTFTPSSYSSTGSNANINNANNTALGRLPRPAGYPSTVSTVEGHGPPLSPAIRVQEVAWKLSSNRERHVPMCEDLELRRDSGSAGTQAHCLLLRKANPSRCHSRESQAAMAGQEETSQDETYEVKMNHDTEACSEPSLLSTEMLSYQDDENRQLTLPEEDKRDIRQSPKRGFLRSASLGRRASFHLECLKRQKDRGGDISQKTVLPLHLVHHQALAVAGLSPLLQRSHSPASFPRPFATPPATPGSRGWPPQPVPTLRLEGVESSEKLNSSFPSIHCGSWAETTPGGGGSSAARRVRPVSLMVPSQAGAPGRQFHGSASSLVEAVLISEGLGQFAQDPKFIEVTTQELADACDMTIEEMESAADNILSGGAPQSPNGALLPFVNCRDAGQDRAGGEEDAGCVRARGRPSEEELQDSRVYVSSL
Procedure, shortened: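 HEK293 cells stably expressing the channel, seeded overnight and loaded 1 h at 37°C with 3 µM Fluo-4-AM. Compounds given as a 3-fold dilution series from 10 µM to 0.05 nM and incubated 3 min. For T-type channels, dilutions in TEAC buffer and stimulation with 10 mM final CaCl2. For Cav1.2, dilutions in assay buffer and stimulation with 20 mM final KCl. IC50 from area under the fluorescence trace against vehicle; mean of at least two experiments.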

[11] = Drug uptake in Wistar rat brain at 100 mg/kg, po measured after 1 hr; assay type: ADME, organism-based; conditions: read-out: Drug uptake; procedure, shortened: as §2
Rattus norvegicus [12] = assay: Anticonvulsant activity in WAG/Rij rat model of generalized nonconvulsive absence-like epilepsy assessed as decrease in total duration of spontaneous seizures at 100 mg/kg, po administered as single dose at beginning of nocturnal active phase measured over 12 hrs by radiotelometry relative to vehicle control
[13] = Clearance in Wistar rat plasma at 0.2 mg/kg, iv administered 2 hrs after aminobenzotriazol-treatment; assay type: ADME, organism-based; procedure, shortened: as §1
Cytochrome P450 2D6 = Cytochrome P450 2D6 (Homo sapiens, UniProt P10635); assay: Inhibition of CYP2D6 (unknown origin)
Sequence of Cytochrome P450 2D6 (P10635 whole entry): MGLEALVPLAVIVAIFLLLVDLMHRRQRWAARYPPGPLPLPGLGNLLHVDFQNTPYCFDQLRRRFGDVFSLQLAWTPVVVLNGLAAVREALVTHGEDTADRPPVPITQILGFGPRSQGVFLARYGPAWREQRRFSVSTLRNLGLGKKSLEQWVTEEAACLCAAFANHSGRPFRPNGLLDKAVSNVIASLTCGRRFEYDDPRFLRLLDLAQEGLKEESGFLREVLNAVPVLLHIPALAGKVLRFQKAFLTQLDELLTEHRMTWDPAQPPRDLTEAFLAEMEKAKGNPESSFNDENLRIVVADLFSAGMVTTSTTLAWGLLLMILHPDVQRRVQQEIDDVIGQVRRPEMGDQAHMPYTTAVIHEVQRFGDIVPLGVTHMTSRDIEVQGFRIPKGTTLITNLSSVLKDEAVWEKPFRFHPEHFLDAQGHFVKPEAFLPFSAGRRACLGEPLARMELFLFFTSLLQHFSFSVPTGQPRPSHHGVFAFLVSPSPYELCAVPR

Rattus norvegicus [14] = assay: Anticonvulsant activity in WAG/Rij rat model of generalized nonconvulsive absence-like epilepsy assessed as decrease in number of spontaneous seizures at 100 mg/kg, po administered as single dose at beginning of nocturnal active phase measured over 12 hrs by radiotelometry relative to vehicle control
Rattus norvegicus [15] = organism: Rattus norvegicus; assay: Inhibition of Wistar rat brain potassium channel at 10 uM assessed as reduction in fast potassium current at -80 mV holding potential measured after 180 secs
Procedure, shortened: (§5)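 Cortical neurons from E18 Wistar rat embryos, cultured 9-15 days, recorded by manual patch clamp from a holding potential of -80 mV. K+ currents: one 50-ms step to 0 mV, fast as peak outward and slow as end-of-pulse current. Na+ currents: train of fifteen 10-ms steps to 0 mV, peak inward current read at the first and last pulses. Effects read at least 180 s after application.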

Rattus norvegicus [16] = organism: Rattus norvegicus; assay: Inhibition of Wistar rat brain potassium channel at 10 uM assessed as reduction in slow potassium current at -80 mV holding potential measured after 180 secs; procedure, shortened: as §5
[17] = Plasma concentration in Wistar rat at 10 mg/kg, po measured after 1 hr; assay type: ADME, organism-based
[18] = target: Voltage-dependent T-type calcium channel subunit alpha-1G (Homo sapiens, UniProt O43497); assay: Inhibition of human T-type calcium channel Cav3.1 expressed in CHO cells assessed as inhibition of calcium tail current at -60 mV holding potential measured after 150 secs by QPatch assay; assay type: cell-based; procedure, shortened: as §4
[19] = Fraction unbound in human plasma; assay type: ADME, cell-free
Rattus norvegicus [20] = assay: Anticonvulsant activity in WAG/Rij rat model of generalized nonconvulsive absence-like epilepsy assessed as decrease in spontaneous seizures at 100 mg/kg, po administered as single dose at beginning of nocturnal active phase measured over 4 hrs by radiotelometry relative to vehicle control
[21] = Drug uptake in Wistar rat assessed as unbound drug level measured after 1 hr; assay type: ADME; conditions: in vivo
[22] = Drug uptake in Wistar rat CSF at 100 mg/kg, po measured after 1 hr; assay type: ADME, organism-based, Cerebrospinal fluid; conditions: read-out: Drug uptake; procedure, shortened: as §2
Rattus norvegicus [23] = assay: Cardiovascular toxicity in spontaneously hypertensive rat assessed as reduction in mean […] pressure after 18 hrs at 100 mg/kg, po; assay type: organism-based; conditions: in vivo; procedure, shortened: as §3
[24] = Intrinsic clearance in rat hepatocytes; assay type: ADME, cell-based, Hepatocyte
Rattus norvegicus [25] = assay: Anticonvulsant activity in WAG/Rij rat model of generalized nonconvulsive absence-like epilepsy assessed as decrease in duration of spontaneous seizures at 100 mg/kg, po administered as single dose at beginning of nocturnal active phase measured over 4 hrs by radiotelometry relative to vehicle control
[26] = Metabolic stability in mouse microsomes measured per mg protein; assay type: ADME, Microsome
[27] = Fraction unbound in rat plasma; assay type: ADME, cell-free
[28] = target: T1, Voltage-dependent T-type calcium channel subunit alpha-1H; assay: Inhibition of human T-type calcium channel Cav3.2 expressed in CHO cells assessed as inhibition of calcium tail current at -60 mV holding potential measured after 150 secs by QPatch assay; assay type: cell-based; procedure, shortened: as §4
[29] = Clearance in Wistar rat plasma at 0.2 mg/kg, iv; assay type: ADME, organism-based; procedure, shortened: as §1

For O=C(Nc1ccc(F)cc1)N1N=C(c2ccncc2)CC1c1ccc(F)cc1 (stereo not given), the solubility [1] was 2 µg/mL (≈ 5.29 µM), the half-life [2] was 426 min and the concentration at 1 h [3] was 800 nM. The concentration at 1 h [4] was 630 nM, the Activity (Rattus norvegicus [5]) was “Toxic” and the IC50 [6] was 1700 nM. For the same molecule, the concentration at 3 h [7] was 29 nM, the Cmax [8] was 160 nM and the concentration at 1 h [9] was 1230 nM. It also gave an IC50 [10] of 6.4 µM, a concentration at 1 h [11] of 4.27 µM and an inhibition in vivo at 100 mg/kg (Rattus norvegicus [12]) of 62.2%. For the same molecule, the clearance [13] was 1.6 mL/min/kg, the IC50 (Cytochrome P450 2D6) was 44 µM and the inhibition in vivo at 100 mg/kg (Rattus norvegicus [14]) was 63.5%. For the same molecule, the inhibition (Rattus norvegicus [15]) was 18%, the inhibition (Rattus norvegicus [16]) was 3% and the concentration at 1 h [17] was 270 nM. The IC50 [18] was 450 nM, the fraction unbound [19] was 0.02 and the inhibition in vivo at 100 mg/kg (Rattus norvegicus [20]) was > 99%. The “Drug uptake(free)” value [21] was 37 nM, the concentration at 1 h [22] was 61 nM and the Activity (Rattus norvegicus [23]) was “Non-Toxic”. For the same molecule, the CLH [24] was 5.7 µL/min, the inhibition in vivo at 100 mg/kg (Rattus norvegicus [25]) was > 99% and the microsomal CLint [26] was 37 µL/min/mg. The fraction unbound [27] was 0.03, the IC50 [28] was 220 nM and the clearance [29] was 110 mL/min/kg.
